Calls of active or inactive are those of the source.
Experiments:
Klebsiella pneumoniae [1] = assay: Potentiation of imipenem antibacterial activity against Klebsiella pneumoniae BAA 2146 expressing NDM-1 assessed as reduction in imipenem MIC at 50 uM after 16 hrs by broth microdilution technique; format: functional
Method in brief: (§1)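 Modified broth microdilution: imipenem or meropenem MIC measured in CAMHB supplemented with a fixed concentration of the 2-AI compound. Fold reduction is taken against the carbapenem MIC without compound.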

Klebsiella pneumoniae [2] = assay: Antibacterial activity against Klebsiella pneumoniae BAA 2146 expressing NDM-1 after 16 hrs by broth microdilution technique; format: functional; conditions: BAA 2146, 16 h
Method in brief: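 MIC of the 2-AI compound alone, determined by modified broth microdilution in cation-adjusted Mueller Hinton broth (CAMHB).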

Klebsiella pneumoniae [3] = assay: Potentiation of meropenem antibacterial activity against Klebsiella pneumoniae BAA 2146 expressing NDM-1 assessed as reduction in meropenem MIC at 50 uM after 16 hrs by broth microdilution technique; format: functional, organism-based; method in brief: as §1
Klebsiella pneumoniae [4] = assay: Antibacterial activity against Klebsiella pneumoniae BAA 2146 expressing NDM-1 assessed as intact to permeabilized cell membrane ratio at 50 uM after 1 hr by SYTO9/PI-based fluorimetry relative to control; format: functional
Method in brief: (§2)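 Membrane damage was measured by Baclight assay after 1 h exposure of the NDM-1 strain to compound. The intact/permeabilized membrane ratio is expressed as % of DMSO-only treated control bacteria.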

Klebsiella pneumoniae [5] = assay: Potentiation of carbapenem antibacterial activity against Klebsiella pneumoniae BAA 2146 expressing NDM-1 assessed as reduction in carbapenem MIC at 50 uM after 16 hrs by broth microdilution technique; format: functional
Method in brief: (§3)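 Modified broth microdilution in cation-adjusted Mueller Hinton broth. The adjuvant's own MIC is measured first in CAMHB. Antibiotic MICs (imipenem/meropenem, or cefotaxime for the ESBL strain) are then determined in CAMHB supplemented with the 2-aminoimidazole at a fixed concentration of ≤30% of its own MIC. Reduction is reported as fold change versus the antibiotic MIC without adjuvant.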

Klebsiella pneumoniae [6] = assay: Potentiation of imipenem antibacterial activity against Klebsiella pneumoniae BAA 2146 expressing NDM-1 assessed as reduction in imipenem MIC at 30 uM after 16 hrs by broth microdilution technique; format: functional; method in brief: as §1
Klebsiella pneumoniae [7] = assay: Potentiation of meropenem antibacterial activity against Klebsiella pneumoniae BAA 2146 expressing NDM-1 assessed as reduction in meropenem MIC at 30 uM after 16 hrs by broth microdilution technique; format: functional; method in brief: as §1
Klebsiella pneumoniae [8] = assay: Antibacterial activity against Klebsiella pneumoniae BAA 2146 expressing NDM-1 assessed as intact to permeabilized cell membrane ratio at 30 uM after 1 hr by SYTO9/PI-based fluorimetry relative to control; format: functional; method in brief: as §2
Klebsiella pneumoniae [9] = assay: Potentiation of imipenem antibacterial activity against Klebsiella pneumoniae BAA 2146 expressing NDM-1 assessed as reduction in imipenem MIC at 40 uM after 16 hrs by broth microdilution technique; format: functional
Klebsiella pneumoniae [10] = assay: Potentiation of imipenem antibacterial activity against Klebsiella pneumoniae BAA 2146 expressing NDM-1 assessed as increase in log reduction in CFU of imipenem at 30 uM at 4 to 16 hrs relative to control; format: functional, organism-based
Method in brief: (§4)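 Time-kill: cultures grown in CAMHB with imipenem (2–32 μg/mL) with or without 30 μM compound. Bacteria were plated at time points up to 16 h and viable CFU enumerated. Log reduction in CFU/mL is relative to untreated control; ≥2 log₁₀ drop versus antibiotic alone counted as synergy.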

Klebsiella pneumoniae [11] = assay: Potentiation of imipenem antibacterial activity against Klebsiella pneumoniae BAA 2146 expressing NDM-1 assessed as decreased regrowth at 30 uM at 4 to 16 hrs relative to control; format: functional, organism-based
Method in brief: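 Time-kill: K. pneumoniae BAA-2146 (NDM-1) grown in CAMHB with imipenem (2, 8 or 32 μg/mL in figure; 16 and 4 μg/mL also reported) with or without additive at 30 μM. Viable CFU counted by plating at time points up to 16 h; log reduction in CFU/mL versus untreated control. Synergy defined as ≥2 log10 CFU decrease versus antibiotic alone.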

Klebsiella pneumoniae [12] = assay: Antibacterial activity against Klebsiella pneumoniae BAA 2146 expressing NDM-1 assessed as reduction in CFU at 30 uM after 16 hrs relative to control; format: functional, organism-based; method in brief: as §4
Klebsiella pneumoniae [13] = assay: Potentiation of imipenem antibacterial activity against Klebsiella pneumoniae BAA 1705 expressing KPC-2 assessed as reduction in imipenem MIC at 30 uM after 16 hrs by broth microdilution technique; format: functional; method in brief: as §3
Klebsiella pneumoniae [14] = assay: Potentiation of cefotaxime antibacterial activity against Klebsiella pneumoniae ATCC 700603 expressing extended spectrum beta-lactamase assessed as reduction in cefotaxime MIC at 30 uM after 16 hrs by broth microdilution technique; format: functional; method in brief: as §3
[15] = Hemolytic activity against defibrinated sheep blood after 1 hr by UV-spectrophotometry; format: ADME, tissue-based, Ovis aries; conditions: read-out: HD50
Method in brief: (§5)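 Hemolysis was tested on mechanically defibrinated sheep blood. Lysis is expressed relative to a positive control. HD₅₀ is the concentration lysing 50% of cells versus that control.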

[16] = Hemolytic activity against defibrinated sheep blood at 30 uM after 1 hr by UV-spectrophotometry relative to control; format: ADME, tissue-based, Ovis aries; conditions: read-out: Activity; method in brief: as §5

SMILES | MIC (Klebsiella pneumoniae [2]) | Activity (Klebsiella pneumoniae [1]) | Activity (Klebsiella pneumoniae [3]) | also measured
Cl.Nc1nc(-c2ccc(-c3ccccc3)cc2)c[nH]1 | > 200 µM | – | – | –
CC(C)(C)c1ccc(-c2c[nH]c(N)n2)cc1.Cl | 200 µM | – | – | –
CCCCCc1ccc(-c2c[nH]c(N)n2)cc1.Cl | 100 µM | – | – | –
CCCCCCCc1ccc(-c2c[nH]c(N)n2)cc1.Cl | 200 µM | – | – | Activity (Klebsiella pneumoniae [4]): 21.2%; fold change (FC) (Klebsiella pneumoniae [5]): 2
CCCCCCc1ccc(-c2nc(N)[nH]c2-c2ccc3ccccc3c2)cc1.Cl | > 200 µM | inactive | inactive | –
CCCCCCc1ccc(-c2nc(N)[nH]c2CCCCCC)cc1.Cl | > 200 µM | – | – | Activity (Klebsiella pneumoniae [6]; 50 uM, in the assay text read “at 50 uM” for “at 30 uM”): inactive; fold change (FC) (Klebsiella pneumoniae [7]): 2; Activity (Klebsiella pneumoniae [8]): 8.13%
CCCCCCc1ccc(-c2c[nH]c(N)n2)cc1.Cl | 100 µM | – | – | fold change (FC) (Klebsiella pneumoniae [6]): 16; fold change (FC) (Klebsiella pneumoniae [7]): 16; fold change (FC) (Klebsiella pneumoniae [9]): 64; fold change (FC) (Klebsiella pneumoniae [1]): 256; Activity (Klebsiella pneumoniae [10]): Active; Activity (Klebsiella pneumoniae [11]): Active; Activity (Klebsiella pneumoniae [12]): inactive; fold change (FC) (Klebsiella pneumoniae [13]): 16; fold change (FC) (Klebsiella pneumoniae [14]): 8; Activity (Klebsiella pneumoniae [8]): 8.5%; HC50 at 1 h [15]: > 500 µM; hemolysis at 1 h, 30 µM [16]: 2.5%

Second part, led by results:

MIC (Klebsiella pneumoniae [2]) | SMILES | Activity (Klebsiella pneumoniae [1]) | Activity (Klebsiella pneumoniae [3]) | also measured
> 200 µM | CCCCCCc1ccc(-c2nc(N)[nH]c2Cc2ccccc2)cc1.Cl | inactive | inactive | –
200 µM | CCCCCCc1ccc(-c2nc(N)[nH]c2CC(C)C)cc1.Cl | inactive | inactive | –
100 µM | CCCCCCc1ccc(-c2nc(N)[nH]c2CCC)cc1.Cl | – | – | –
100 µM | CCCCCCc1ccc(-c2nc(N)[nH]c2C)cc1.Cl | – | – | fold change (FC) (Klebsiella pneumoniae [6]): 8; fold change (FC) (Klebsiella pneumoniae [7]): 8
200 µM | CCCCc1ccc(-c2c[nH]c(N)n2)cc1.Cl | – | – | –
> 200 µM | CCCCCCc1ccc(-c2nc(N)[nH]c2-c2ccccc2)cc1.Cl | inactive | inactive | –
